Values after ≈ are worked out from the molar mass of the structure shown.
Legend:
[1] = tested on: Aspergillus fumigatus; experiment: Tested in vitro for minimum inhibitory concentration against Aspergillus fumigatus; type: functional
Summary of the method: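 Tube dilution in Sabouraud's dextrose broth (pH 6.5). Compounds were dissolved in DMSO and serially diluted in medium. The inoculum was harvested by spatula from Kimmig agar cultures grown 21 days at 30 °C. Tubes were read after 72 h at 30 °C. MIC was the lowest concentration with no macroscopically detectable growth.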

[2] = tested on: Candida albicans; experiment: Tested in vitro for minimum inhibitory concentration against candida albicans 124; type: functional
Summary of the method: (§1)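 Yeast broth dilution in malt extract broth (pH 4.8) in glass tubes, with compounds in DMSO serially diluted in medium. Blastospores came from cultures shaken about 30 h at 37 °C in yeast nitrogen base. Growth was read after 48 h at 30 °C. MIC was the lowest concentration without macroscopically visible growth.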

[3] = tested on: Candida parapsilosis; experiment: Tested in vitro for minimum inhibitory concentration against candida parapsilosis 39; type: functional; details: Lodderomyces parapsilosis; summary of the method: as §1
[4] = tested on: Microsporum canis; experiment: Tested in vitro for minimum inhibitory concentration against microsporum canis; type: functional
Summary of the method: (§2)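 Serial dilutions were made from DMSO solutions into Sabouraud's dextrose broth (pH 6.5) in glass tubes. Inoculum was taken by spatula from Kimmig agar cultures grown 21 days at 30 °C. Incubation was 7 days at 30 °C. MIC was the lowest concentration at which growth was macroscopically undetectable.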

[5] = tested on: Sporothrix schenckii; experiment: Tested in vitro for minimum inhibitory concentration against sporothrix schenck ii; type: functional; summary of the method: as §2
[6] = tested on: Candida albicans; experiment: Tested in vitro for minimum inhibitory concentration against candida albicans 9; type: functional; summary of the method: as §1
[7] = tested on: Trichophyton mentagrophytes; experiment: Tested in vitro for minimum inhibitory concentration against Trichophyton mentagrophytes

| SMILES | MIC [1] [µg/mL] | MIC [2] [µg/mL] | MIC [3] [µg/mL] | MIC [4] [µg/mL] | MIC [5] [µg/mL] | MIC [6] [µg/mL] | MIC [7] [µg/mL] |
| --- | --- | --- | --- | --- | --- | --- | --- |
| C=C(C#CC(C)(C)C)CN(C)Cc1cccc2ccccc12 | 50 (≈ 172 µM) | > 200 | 6.25 (≈ 21.4 µM) | 0.5 (≈ 1.72 µM) | 1.56 (≈ 5.35 µM) | > 200 | 0.05 (≈ 0.172 µM) |
| CC(C#CC(C)(C)C)CN(C)Cc1cccc2ccccc12 (configuration not stated) | > 200 | > 200 | 200 (≈ 682 µM) | 0.8 (≈ 2.73 µM) | 12.5 (≈ 42.6 µM) | > 200 | 0.8 (≈ 2.73 µM) |
| CN(CCC#CC(C)(C)C)CCc1cccc2ccccc12 | 50 (≈ 170 µM) | 200 (≈ 682 µM) | 100 (≈ 341 µM) | 3.13 (≈ 10.7 µM) | 12.5 (≈ 42.6 µM) | 100 (≈ 341 µM) | 0.8 (≈ 2.73 µM) |
| CN(CCCCC#CC(C)(C)C)Cc1cccc2ccccc12 | > 200 | > 200 | > 200 | 25 (≈ 81.3 µM) | > 200 | 200 (≈ 650 µM) | 12.5 (≈ 40.7 µM) |
| CCN(Cc1cccc2ccccc12)C(=O)OCCC#CC(C)(C)C | > 200 | > 200 | 25 (≈ 74.1 µM) | 100 (≈ 296 µM) | > 200 | > 200 | 100 (≈ 296 µM) |
| CC(CC#CC(C)(C)C)N(C)Cc1cccc2ccccc12 (configuration not stated) | > 200 | > 200 | 100 (≈ 341 µM) | 1.56 (≈ 5.32 µM) | > 200 | 200 (≈ 682 µM) | 1.56 (≈ 5.32 µM) |
| CN(CC#CC(C)(C)C)Cc1cccc2ccccc12 | > 200 | > 200 | > 200 | 25 (≈ 94.2 µM) | > 200 | 200 (≈ 754 µM) | 12.5 (≈ 47.1 µM) |
| CN(CC#CC(C)(C)C)CCc1cccc2ccccc12 | > 50 | 100 (≈ 358 µM) | 50 (≈ 179 µM) | 1.56 (≈ 5.58 µM) | 6.25 (≈ 22.4 µM) | 50 (≈ 179 µM) | 1.56 (≈ 5.58 µM) |
| CN(CCCC#CC(C)(C)C)Cc1cccc2ccccc12 | 50 (≈ 170 µM) | 200 (≈ 682 µM) | 0.8 (≈ 2.73 µM) | 0.2 (≈ 0.682 µM) | 1.56 (≈ 5.32 µM) | > 200 | 0.05 (≈ 0.17 µM) |
| CN(C/C=C/C#CC(C)(C)C)Cc1cccc2ccccc12 [TERBINAFINE] | 0.8 (≈ 2.75 µM) | 25 (≈ 85.8 µM) | 0.8 (≈ 2.75 µM) | 0.006 (≈ 0.0206 µM) | 0.4 (≈ 1.37 µM) | 6.25 (≈ 21.4 µM) | 0.003 (≈ 0.0103 µM) |

More lines, in order of falling MIC [1], values ahead:

| MIC [1] [µg/mL] | MIC [2] [µg/mL] | MIC [3] [µg/mL] | MIC [4] [µg/mL] | MIC [5] [µg/mL] | MIC [6] [µg/mL] | MIC [7] [µg/mL] | SMILES |
| --- | --- | --- | --- | --- | --- | --- | --- |
| 1.56 (≈ 5.86 µM) | > 200 | > 200 | 0.4 (≈ 1.5 µM) | > 200 | 200 (≈ 751 µM) | 0.4 (≈ 1.5 µM) | CC(C)(C)C#CCCOCc1cccc2ccccc12 |
| 0.2 (≈ 0.586 µM) | 12.5 (≈ 36.6 µM) | 0.4 (≈ 1.17 µM) | 0.006 (≈ 0.0176 µM) | 3.13 (≈ 9.17 µM) | 6.25 (≈ 18.3 µM) | 0.01 (≈ 0.0293 µM) | CN(CCC#CC(C)(C)c1ccccc1)Cc1cccc2ccccc12 |
| 0.2 (≈ 0.682 µM) | 200 (≈ 682 µM) | 3.13 (≈ 10.7 µM) | 0.02 (≈ 0.0682 µM) | 12.5 (≈ 42.6 µM) | 50 (≈ 170 µM) | 0.05 (≈ 0.17 µM) | CCN(CCC#CC(C)(C)C)Cc1cccc2ccccc12 |
| 0.1 (≈ 0.341 µM) | 50 (≈ 170 µM) | 1.56 (≈ 5.32 µM) | 0.01 (≈ 0.0341 µM) | 3.13 (≈ 10.7 µM) | 12.5 (≈ 42.6 µM) | 0.006 (≈ 0.0204 µM) | CCC(C)(C)C#CCCN(C)Cc1cccc2ccccc12 |
| 0.1 (≈ 0.358 µM) | 50 (≈ 179 µM) | 1.56 (≈ 5.58 µM) | 0.01 (≈ 0.0358 µM) | 3.13 (≈ 11.2 µM) | 50 (≈ 179 µM) | 0.006 (≈ 0.0215 µM) | CN(CCC#CC(C)(C)C)Cc1cccc2ccccc12 |
| 0.05 (≈ 0.163 µM) | 25 (≈ 81.3 µM) | 0.4 (≈ 1.3 µM) | 0.003 (≈ 0.00976 µM) | 1.56 (≈ 5.07 µM) | 12.5 (≈ 40.7 µM) | 0.003 (≈ 0.00976 µM) | CCCC(C)(C)C#CCCN(C)Cc1cccc2ccccc12 |

Reference: ChEMBL document CHEMBL1127623, “Synthesis and structure-activity relationships of the novel homopropargylamine antimycotics” (1994)
